# Assay results: ChEMBL document CHEMBL4265975, “Synthesis, biological evaluation and molecular modeling of a novel series of fused 1,2,3-triazoles as potential anti-coronavirus agents” (Bioorg Med Chem Lett, 2018)
# Assays:
# [1] = Selectivity index, ratio of MCC for HEL cells to EC50 for acyclovir-resistant TK-defecient Herpes simplex virus 1 KOS infected in HEL cells; format: toxicity, cell-based; details: human, read-out: Selectivity Index
# In short: (§1)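 SI is MCC divided by EC50. […] MCC was measured in parallel on HEL cells seeded at 5 x 10^3 cells/well, as the lowest concentration causing microscopically visible alteration of cell morphology. The top concentration tested was 100 µM.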
# Vaccinia virus = assay: Antiviral activity against Vaccinia virus infected in human HEL cells assessed as inhibition of virus-induced cytopathic effect after 3 days by microscopic method; format: functional, organism-based; details: Orthopoxvirus vaccinia, 72 h
# Human alphaherpesvirus 1 [2] = assay: Antiviral activity against Herpes simplex virus 1 KOS infected in human HEL cells assessed as inhibition of virus-induced cytopathic effect after 3 days by microscopic method; format: functional, organism-based; details: Human alphaherpesvirus 1, KOS, 72 h
# [3] = Selectivity index, ratio of MCC for HEL cells to EC50 for Herpes simplex virus 1 KOS infected in HEL cells; format: toxicity, cell-based; details: human, read-out: Selectivity Index; in short: as §1
# [4] = Selectivity index, ratio of MCC for HEL cells to EC50 for Vaccinia virus infected in HEL cells; format: toxicity, cell-based; details: human, read-out: Selectivity Index; in short: as §1
# Human coronavirus 229E = assay: Antiviral activity against Human coronavirus 229E infected in HEL cells assessed as reduction in virus-induced pathogenicity after 3 days by microscopic method; format: functional, organism-based; details: 72 h
# [5] = Selectivity index, ratio of MCC for HEL cells to EC50 for Herpes simplex virus 2 strain G infected in HEL cells; format: toxicity, cell-based; details: human, read-out: Selectivity Index; in short: as §1
# [6] = Cytotoxicity against HEL cells assessed as alteration in cell morphology after 3 days by microscopic method; format: cell-based; details: human
# In short: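 HEL cells were seeded at 5 x 10^3 cells/well and exposed to graded compound concentrations, up to 100 μM, in parallel with the antiviral assay. Cell morphology was examined by light microscopy. MCC is the minimum concentration causing a microscopically detectable alteration of normal cell morphology.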
# [7] = Selectivity index, ratio of MCC for HEL cells to EC50 for Human coronavirus 229E infected in HEL cells; format: toxicity, cell-based; details: read-out: Selectivity Index; in short: as §1
# Human alphaherpesvirus 1 [8] = assay: Antiviral activity against acyclovir-resistant TK-defecient Herpes simplex virus 1 KOS infected in human HEL cells assessed as inhibition of virus-induced cytopathic effect after 3 days by microscopic method; format: functional, organism-based; details: Human alphaherpesvirus 1, KOS, 72 h
# Human adenovirus 2 = assay: Antiviral activity against Human adenovirus 2 infected in human HEL cells assessed as inhibition of virus-induced cytopathic effect after 3 days by microscopic method; format: functional, organism-based; details: Human mastadenovirus C, 72 h
# In short: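 HEL cells were infected with adenovirus 2 for 2 h. Residual virus was then removed and the cells were incubated with medium containing graded compound concentrations for 3 days at 37°C. Virus-induced cytopathogenicity was scored microscopically.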
# Human alphaherpesvirus 2 = assay: Antiviral activity against Human herpesvirus 2 strain G infected in human HEL cells assessed as inhibition of virus-induced cytopathic effect after 3 days by microscopic method; format: functional, organism-based; details: Human alphaherpesvirus 2, strain G, 72 h
# [9] = Selectivity index, ratio of MCC for HEL cells to EC50 for Human adenovirus 2 infected in HEL cells; format: toxicity, cell-based; details: read-out: Selectivity Index; in short: as §1
Structure (SMILES),selectivity ratio [1],EC50 (Vaccinia virus) [µM],EC50 (Human alphaherpesvirus 1 [2]) [µM],selectivity ratio [3],selectivity ratio [4],EC50 (Human coronavirus 229E) [µM],selectivity ratio [5],MCC at 72 h [6] [µM],selectivity ratio [7],EC50 (Human alphaherpesvirus 1 [8]) [µM],EC50 (Human adenovirus 2) [µM],EC50 (Human alphaherpesvirus 2) [µM],selectivity ratio [9]
CCOC(=O)C1(Cc2ccccc2)CN(c2ccccc2)Cc2nnn(CCCCCO)c21 (stereo not given),> 8,> 100,> 100,> 8,> 8,> 100,> 8,> 100,> 8,> 100,> 100,> 100,> 8
CCOC(=O)C1(Cc2ccc(F)cc2)CN(c2ccccc2)Cc2nnn(Cc3cccc(F)c3)c21 (stereo not given),> 8,> 100,> 100,> 8,> 8,> 100,> 8,> 100,> 8,> 100,> 100,> 100,> 8
CCOC(=O)C1(Cc2ccc(F)cc2)CN(c2ccccc2)Cc2nnn(Cc3ccc(Cl)c(Cl)c3)c21 (stereo not given),> 8,> 100,> 100,> 8,> 8,9.45,> 8,> 100,> 8,> 100,> 100,> 100,> 8
COc1ccccc1CCn1nnc2c1CCN(c1ccccc1)C2,> 8,> 100,> 100,> 8,> 8,> 100,> 8,≥ 100,> 8,> 100,> 100,> 100,> 8
COc1ccc(CCn2nnc3c2CCN(c2ccccc2)C3)cc1,> 8,> 100,> 100,> 8,> 8,> 100,> 8,> 100,> 8,> 100,> 100,> 100,> 8
CCCCCCCCn1nnc2c1C(Cc1ccccc1)(C(=O)OCC)CN(c1ccccc1)C2 (stereo not given),> 8,> 100,> 100,> 8,> 8,> 100,> 8,≥ 20,> 8,> 100,> 100,> 100,> 8
c1ccc(N2CCc3c(nnn3CC3CC3)C2)cc1,> 8,> 100,> 100,> 8,> 8,> 100,> 8,> 100,> 8,> 100,> 100,> 100,> 8
Nc1nc2c(ncn2COCCO)c(=O)[nH]1 [ACYCLOVIR],–,> 250,–,–,–,–,–,> 250,–,–,–,–,–
O=c1[nH]c(=O)n([C@H]2C[C@H](O)[C@@H](CO)O2)cc1/C=C/Br [BRIVUDINE],–,3.8,–,–,–,–,–,> 250,–,–,–,–,–
Nc1ccn(C[C@@H](CO)OCP(=O)(O)O)c(=O)n1 [CIDOFOVIR],–,85,4.5,–,–,–,–,> 250,–,2.8,22,3.4,–
Nc1nc2c(ncn2COC(CO)CO)c(=O)[nH]1 [GANCICLOVIR],–,> 100,–,–,–,–,–,> 100,–,–,–,–,–
Nc1ccn([C@H]2CC[C@@H](CO)O2)c(=O)n1 [ZALCITABINE],–,–,–,–,–,–,–,> 250,–,–,50,–,–
